Measurements from ChEMBL document CHEMBL1131151, “Novel cyclic compounds as potent phosphodiesterase 4 inhibitors” (J Med Chem, 1998).

What was measured:
[1] = target: T1, Phosphodiesterase 4 (Homo sapiens, UniProt P27815+Q08499+Q07343+Q08493); test: Concentration to inhibit 50% of Phosphodiesterase 4 (PDE-4) from guinea pig macrophages; assay type: protein assay, Cavia porcellus; conditions: target entry is the homologue from another species
How it was run: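 Enzyme source: homogenate of guinea pig peritoneal macrophages, Percoll-purified and adherence-selected, from Dunkin Hartley animals pretreated with horse serum. Two-step radioisotopic hydrolysis assay with 1 μM cAMP substrate in 20 mM Tris-HCl pH 8.0, 10 mM MgCl2, 4 mM 2-mercaptoethanol, 0.2 mM EGTA, 0.05 mg/mL BSA.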

[2] = target: T1, Phosphodiesterase 4; test: Binding affinity at Phosphodiesterase 4 by measuring displacement of (+/-)-[3H]- Rolipram to guinea pig brain membranes.; assay type: tissue-based, Cavia porcellus; conditions: target entry is the homologue from another species
How it was run: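 Guinea pig brain membranes (amount equal to 500 μg brain tissue per sample) incubated with 2 nM (±)-[3H]rolipram (24.7 Ci/mmol).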

[3] = system: PBMC; test: Inhibition of TNF-alpha release from LPS-stimulated human mononuclear cells; assay type: functional, cell-based
[4] = (§1) Inhibition of tumor necrosis factor alpha (TNF-alpha) release in murine endotoxemia model after peroral administration
How it was run: (§2)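 Male Balb/c mice, 20–25 g, dosed orally in 0.25% methylcellulose/0.2% Tween-20 in water 4 h before ip challenge with E. coli 055:B5 LPS at 30 μg/mouse. Serum TNF-α measured by ELISA. ED50 taken from dose–response curves, n = 6 mice/group.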

[5] = system: Canis familiaris; test: Emetic effect in dogs at 0.03 mg/kg intravenous dose, 2 of 2 animals affected; assay type: functional, Canis lupus familiaris
How it was run: (§3)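 Male and female beagles, 1–2 years old, 8–10 kg, food withheld the morning of testing. Compound in 100% DMSO given as a slow iv bolus into the cephalic vein over 30 s at 0.03 mL/kg. Dogs observed for up to 2 h or until emesis occurred. Usually 4 dogs (2 male, 2 female) per test.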

[6] = system: Canis familiaris; test: Emetic effect in dogs at 0.01 mg/kg intravenous dose, 1 of 2 animals affected; assay type: functional, Canis lupus familiaris; how it was run: as §3
[7] = system: Canis familiaris; test: Emetic effect in dogs at 0.2 mg/kg intravenous dose, 2 of 2 animals affected; assay type: functional, Canis lupus familiaris; how it was run: as §3
[8] = as §1; remark: listed apart in the source
How it was run: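 Male Balb/c mice, 20–25 g, were dosed orally in 0.25% methylcellulose/0.2% Tween-20 in water 4 h before an ip challenge with E. coli 055:B5 LPS at 30 μg/mouse. ED50 was taken from dose–response curves, n = 6 animals/group.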

[9] = system: Canis familiaris; test: Emetic effect in dogs at 3 mg/kg intravenous dose, 0 of 4 animals affected; assay type: functional, Canis lupus familiaris
[10] = Inhibition of tumor necrosis factor alpha (TNF-alpha) release in murine endotoxemia model after peroral administration at 30 mg/kg.; assay type: organism-based; design: dose 30 mg/kg
[11] = system: Canis familiaris; test: Emetic effect in dogs at 0.7 mg/kg intravenous dose, 0 of 4 animals affected; assay type: functional, Canis lupus familiaris; how it was run: as §3
[12] = Inhibition of tumor necrosis factor alpha (TNF-alpha) release in murine endotoxemia model; how it was run: as §2
[13] = system: Canis familiaris; test: Emetic effect in dogs at 1 mg/kg intravenous dose, 0 of 4 animals affected; assay type: functional, Canis lupus familiaris; how it was run: as §3

Structure (SMILES)	IC50 [1]	Ki [2]	other results
COc1ccc(C2(Cc3ccncc3)Cc3ccccc3C2)cc1OC1CCCC1	750 nM	1600 nM	
COc1ccc(C2CNC(=O)C2)cc1OC1CCCC1 (stereo unspecified) [ROLIPRAM]			IC50 [3]: 500 nM; ED50 [4]: 8 mg/kg; Ratio [5]: 2; Ratio [6]: 1; Ratio [7]: 2
COc1ccc(C2(Cc3ccncc3)C(=O)c3ccc(O)cc3C2=O)cc1OC1CCCC1 (stereo unspecified)	100 nM	45 nM	
COc1ccc(C2(Cc3c(Cl)cncc3Cl)C(=O)c3ccccc3C2=O)cc1OC1CCCC1	3000 nM	1700 nM	
COc1ccc(C2(Cc3ccncc3)C(=O)c3ccc(OC4CCN(C)CC4)cc3C2=O)cc1OC1CCCC1 (stereo unspecified)	30 nM	60 nM	
COc1ccc(C2(Cc3ccncc3)C(=O)c3ccc(OCC(=O)O)cc3C2=O)cc1OC1CCCC1 (stereo unspecified)	50 nM	20 nM	
CCOc1ccc2c(c1)C(=O)C(Cc1ccncc1)(c1ccc(OC)c(OC3CCCC3)c1)C2=O (stereo unspecified)	12 nM	20 nM	
COc1ccc(C2(Cc3ccncc3)C(=O)c3ccc(OC(=O)N4CCC(N5CCCCC5)CC4)cc3C2=O)cc1OC1CCCC1 (stereo unspecified)	30 nM	20 nM	ED50 [8]: 15 mg/kg; Ratio [9]: 0
COc1ccc(C2(Cc3ccccc3)C(=O)c3ccccc3C2=O)cc1OC1CCCC1	500 nM	2300 nM	
COc1ccc(C2(Cc3cc[n+]([O-])cc3)C(=O)c3ccccc3C2=O)cc1OC1CCCC1	50 nM	20 nM	
COc1ccc(C2(Cc3ccncc3)Cc3cc(OCc4ccccc4)ccc3C2=O)cc1OC1CCCC1 (stereo unspecified)	20 nM	60 nM	
COc1ccc(C2(Cc3ccncc3)C(=O)c3ccc(OCc4ccncc4)cc3C2=O)cc1OC1CCCC1 (stereo unspecified)	14 nM	30 nM	
COc1ccc(C2(Cc3ccncc3)C(=O)c3ccc(OCc4ccccc4)cc3C2=O)cc1OC1CCCC1 (stereo in doubt; (+)-17)	6 nM	20 nM	
COc1ccc(C2(Cc3ccncc3)C(O)c3ccccc3C2O)cc1OC1CCCC1 (stereo unspecified)	> 10000 nM	> 10000 nM	
COc1ccc(C2(Cc3ccncc3)C(=O)c3ccc(OCc4ccccc4)cc3C2=O)cc1OC1CCCC1 (single isomer, unassigned; (+)) [listing 1 of 2 here]			inhibition [10]: 40%
COc1ccc(C2C(=O)c3ccccc3C2=O)cc1OC1CCCC1	> 10000 nM	> 10000 nM	
COc1ccc(C2(Cc3ccncc3)C(=O)c3ccc(OCc4ccccc4)cc3C2=O)cc1OC1CCCC1 (single isomer, unassigned; (+)) [listing 2 of 2 here]	4 nM	20 nM	IC50 [3]: 200 nM; Ratio [11]: 0; Ratio [9]: 0
COc1ccc(C2(Cc3ccc(O)cc3)C(=O)c3ccccc3C2=O)cc1OC1CCCC1	70 nM	260 nM	
COc1ccc([C@H](Cc2ccncc2)c2ccccc2)cc1OC1CCCC1 [CDP840]			ED50 [12]: 25 mg/kg; Ratio [13]: 0
COc1ccc(C2(Cc3ccncc3)C(=O)c3ccccc3C2=O)cc1OC1CCCC1	30 nM	10 nM	inhibition [10]: 0%; IC50 [3]: 200 nM
COc1ccc(C2(Cc3ccncc3)C(=O)c3ccc(OCc4ccccc4)cc3C2=O)cc1OC1CCCC1 (stereo in doubt; (+)-18)	30 nM	20 nM	
